Screens (PubChem)
G6PDH CS = L. mesenteroides G6PDH inhibition counter-screen; inhibition, % at 5 µM; AID 1020; Purified L. mesenteroides G6PDH, diaphorase/resazurin coupled fluorescence, 45 min; actives 0.12% (n = 200,000); in the data active means inhibition above about 50%
Diaph act CS = diaphorase activation or chemical reduction counter-screen | actives 0.005% (n = 190,000) | Diaphorase/resazurin coupled assay, resorufin fluorescence, 16 min; active compounds read high; 1 = vehicle wells, 0 = NADH-free wells | activation factor at 20 µM | AID 1229;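 active means diaphorase activity raised at least twofold by the compound at 20 µM; inactive means activation factor below 2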
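Measured by – red resorufin fluorescence at 544/590 nm excitation/emission · Test system – Clostridium kluyveri diaphorase, purified enzyme · Incubation – reaction time 16 min, room temperature · Buffer or medium – 50 mM HEPES pH 7.4 with 4.542 mM MgCl2, 0.005% Tween 20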
PfG6PD inh = PfG6PD (Plasmodium falciparum) enzyme inhibition; PfGluPho enzyme, NADPH resazurin-diaphorase fluorescence; inhibition, % at 20 µM; actives 0.78% (n = 350,000); AID 504690;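 active means inhibition reaching at least a set limit at 20 µM in the primary screen, cut at about 59% in these data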;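 further: 0% = DMSO wells with substrate and 100% = DMSO wells lacking glucose-6-phosphate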
Diaph inh CS = diaphorase inhibition or chemical oxidation counter-screen. diaphorase resazurin-to-resorufin fluorescence, NADH, 16 min; bacterial (C. kluyveri) enzyme, not human. actives 0.69% (n = 190,000). inhibition, % at 20 µM;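 active means primary screen inhibition at 20 µM above a set limit, cut at about 50% in these data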;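 further: plate controls were DMSO with full reaction for no effect and wells lacking NADH for full effect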
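Detection: fluorescence of resorufin formed from resazurin, Ex 544/Em 590 nm; test system: Clostridium kluyveri diaphorase enzyme; amount: 0.14 U/mL diaphorase, enzyme working solution; times: 16-min room-temperature incubation before reading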
HKDC1 inhibitor = HKDC1 (human) hexokinase inhibition. actives 0.16% (n = 340,000). Q2TB90. recombinant HKDC1, G6PDH/diaphorase resazurin coupled fluorescence. inhibition, % at 20 µM;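 active means inhibition above about 35% when tested at 20 µM, limit read from the data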;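 further: plate controls were DMSO wells with enzyme for no effect and DMSO wells lacking enzyme for full effect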
Target sequence (Q2TB90 whole entry, looked up): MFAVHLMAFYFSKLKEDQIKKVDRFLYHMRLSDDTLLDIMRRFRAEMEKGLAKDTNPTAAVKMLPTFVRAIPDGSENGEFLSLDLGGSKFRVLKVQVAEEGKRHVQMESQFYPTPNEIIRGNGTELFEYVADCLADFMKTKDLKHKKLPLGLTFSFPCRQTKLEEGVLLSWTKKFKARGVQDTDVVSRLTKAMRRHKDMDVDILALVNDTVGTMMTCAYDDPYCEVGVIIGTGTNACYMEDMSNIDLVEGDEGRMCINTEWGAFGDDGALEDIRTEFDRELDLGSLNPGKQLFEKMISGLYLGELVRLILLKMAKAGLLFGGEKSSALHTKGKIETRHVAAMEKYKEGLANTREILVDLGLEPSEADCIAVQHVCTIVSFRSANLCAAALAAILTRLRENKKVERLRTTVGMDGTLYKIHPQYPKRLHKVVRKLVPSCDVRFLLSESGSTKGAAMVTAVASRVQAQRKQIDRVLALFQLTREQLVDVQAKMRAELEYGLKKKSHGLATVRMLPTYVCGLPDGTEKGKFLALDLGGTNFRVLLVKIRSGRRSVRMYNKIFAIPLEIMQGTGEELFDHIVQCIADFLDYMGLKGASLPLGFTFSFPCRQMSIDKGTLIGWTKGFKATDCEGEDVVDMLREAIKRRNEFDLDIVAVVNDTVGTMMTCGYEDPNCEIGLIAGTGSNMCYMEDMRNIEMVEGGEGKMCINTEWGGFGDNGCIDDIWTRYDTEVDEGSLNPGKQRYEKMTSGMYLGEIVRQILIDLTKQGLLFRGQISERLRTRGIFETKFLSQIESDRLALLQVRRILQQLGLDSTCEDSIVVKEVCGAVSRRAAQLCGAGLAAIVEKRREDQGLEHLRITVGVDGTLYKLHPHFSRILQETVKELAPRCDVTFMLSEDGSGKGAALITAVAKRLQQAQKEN
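Material: recombinant HKDC1 hexokinase; Amount: HKDC1 at 5 µg/mL; Medium: Tris pH 8.0 buffer with MgCl2, Tween-20, BSA, BME; Schedule: 90 min reaction incubation at room temperature, dark; Technique: coupled resazurin fluorescence, excitation 525 nm, emission 613 nm.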
PfG6PD confirm = PfG6PD inhibition, single-dose confirmed; shares compounds with PfG6PD inh; actives 34% (n = 2,400); recombinant PfGluPho, NADPH-diaphorase-resazurin fluorescence; AID 504753; inhibition, % at 20 µM;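 active means inhibition of at least 50% at 20 µM in any single replicate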;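 further: 0% = DMSO with substrate and 100% = DMSO lacking glucose-6-phosphate substrate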
Diaphorase 10uM = counter-screen for P. falciparum G6PD inhibitors: diaphorase inhibitors, oxidizers; diaphorase-coupled resazurin reduction, fluorescence, NADPH 10 uM; AID 504862; actives 39% (n = 820); inhibition, % at 20 µM; shares compounds with PfG6PD inh;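 active means average inhibition reaching 50% or more with the compound at 20 µM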;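 further: resorufin red fluorescence formed as diaphorase reduces resazurin using NADPH; 0% = DMSO with enzyme and 100% = DMSO without enzyme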
Diaphorase 30uM = inhibits diaphorase or oxidizes, flagging false PfG6PD hits; shares compounds with PfG6PD inh; Diaphorase/resazurin coupled assay, resorufin fluorescence, 30 uM NADPH; inhibition, % at 20 µM; actives 29% (n = 820); AID 504863;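 active means inhibition averaging 50% or more, tested at 20 µM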;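 further: 0% = DMSO with enzyme and 100% = DMSO wells lacking diaphorase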
* hit, by the source's call. Most compounds without a hit are left out; they make up all but 1.3% or so of the library.

Results for O=C(NNC(=O)c1ccccc1OCc1ccc(F)cc1)c1ccccc1O ?
PfG6PD inh: 120.4*; HKDC1 inhibitor: -6.5; PfG6PD confirm: 69.5*; Diaphorase 10uM: 67.3*; Diaphorase 30uM: 50.2*

How did COc1ccc(N/C=C2\CCc3ccccc3C2=O)cc1 do in these assays?
G6PDH CS: 61.7*; Diaph act CS: 0.1; PfG6PD inh: 90.5*; Diaph inh CS: 89.8*; HKDC1 inhibitor: 33.2; PfG6PD confirm: 45.9

How did Cc1ccc2sc(C)[n+](CCO)c2c1 do in these assays?
G6PDH CS: -1.9; Diaph act CS: 0.9; PfG6PD inh: 45.1; Diaph inh CS: 7.3; HKDC1 inhibitor: -6.6

What do the screens show for `CC(C)C[C@@H](CNC(=O)OC(C)(C)C)NC(=O)c1nc[nH]c1C(=O)N[C@@H](CC(C)C)C(=O)CNC[C@H](CC(C)C)NC(=O)c1nc[nH]c1C(=O)N[C@@H](Cc1c[nH]c2ccccc12)C(=O)OC(C)(C)C`?
PfG6PD inh: -35.7; HKDC1 inhibitor: 2.5

What do the screens show for `Clc1ccc2ncc(-c3nnnn3-c3ccccc3)c(-c3ccccc3)c2c1`?
G6PDH CS: 12.4; Diaph act CS: 0.8; PfG6PD inh: 26.3; Diaph inh CS: 21.0; HKDC1 inhibitor: 3.6

Results for Cc1ccc2nc(-c3ccc(NC(=S)NC4CC(C)(C)NC(C)(C)C4)cc3)sc2c1 ?
G6PDH CS: -4.9; Diaph act CS: 1.5; PfG6PD inh: 93.2*; Diaph inh CS: -45.1; HKDC1 inhibitor: -4.7; PfG6PD confirm: 111.2*; Diaphorase 10uM: -16.2; Diaphorase 30uM: -1.4

Results for CCN(CC)C(=O)CSc1nc(-c2cccs2)cc(-c2cccs2)c1C#N ?
G6PDH CS: -1.6; Diaph act CS: 0.9; PfG6PD inh: 70.0*; Diaph inh CS: 6.5; HKDC1 inhibitor: 3.9; PfG6PD confirm: 14.6

How did Cc1ccc(-n2nc(C(=O)N3CCOCC3)cc2-c2ccc(Cl)cc2)cc1 do in these assays?
G6PDH CS: -19.6; Diaph act CS: 0.8; PfG6PD inh: 59.8*; Diaph inh CS: 20.4; HKDC1 inhibitor: 5.0; PfG6PD confirm: 34.6

How did COc1ccc(Nc2cc(C)c3ccccc3n2)cc1 do in these assays?
G6PDH CS: 15.5; Diaph act CS: 0.9; PfG6PD inh: 65.6*; Diaph inh CS: 14.1; HKDC1 inhibitor: 1.0; PfG6PD confirm: -1.3

How did C/C(Cn1nnc([N+](=O)[O-])n1)=N\NC(=O)c1ccccc1 do in these assays?
G6PDH CS: 6.3; Diaph act CS: 0.8; PfG6PD inh: 62.7*; Diaph inh CS: 19.1; HKDC1 inhibitor: 8.5; PfG6PD confirm: 60.4*; Diaphorase 10uM: 11.2; Diaphorase 30uM: 13.9

Results for Cc1cc(C)cc(S(=O)(=O)c2cn(C)c3cc(N4CCN(C)CC4)c(F)cc3c2=O)c1 ?
PfG6PD inh: 14.1; HKDC1 inhibitor: -4.2

Results for COc1cc(Nc2ccc(S(N)(=O)=O)cc2)c([N+](=O)[O-])nc1[N+](=O)[O-] ?
PfG6PD inh: 24.3; HKDC1 inhibitor: -2.3

How did Cc1ccc(C)c(CN2C(=O)COc3ccc(C(=O)c4ccccc4C(=O)O)cc32)c1 do in these assays?
G6PDH CS: 2.3; Diaph act CS: 0.7; PfG6PD inh: 61.3*; Diaph inh CS: 25.4; HKDC1 inhibitor: 3.5; PfG6PD confirm: 39.8

How did CCOC(=O)c1ccc(S(=O)(=O)N2CCC(C(=O)NCC3CCCCC3)CC2)cc1 do in these assays?
PfG6PD inh: -6.2; HKDC1 inhibitor: 0.6

Results for CCOC(=O)c1ccc(-n2c(N)c(C(=O)NCc3ccco3)sc2=S)cc1 ?
G6PDH CS: 3.6; Diaph act CS: 0.8; PfG6PD inh: 83.4*; Diaph inh CS: 24.9; HKDC1 inhibitor: -11.6; PfG6PD confirm: 38.4

Results for COc1ccc(NCc2cc3ccccc3[nH]c2=O)cc1 ?
G6PDH CS: 22.9; Diaph act CS: 0.7; PfG6PD inh: 25.1; Diaph inh CS: 31.4; HKDC1 inhibitor: 4.0

Results for COc1ccc2c(c1)CC/C(=C\Nc1ccc3c(c1)OCO3)C2=O ?
G6PDH CS: 59.2*; Diaph act CS: 0.2; PfG6PD inh: 73.5*; Diaph inh CS: 81.6*; HKDC1 inhibitor: 19.8; PfG6PD confirm: 56.9*; Diaphorase 10uM: 3.0; Diaphorase 30uM: 9.6

What do the screens show for `Cc1ccc2nc(SCC(=O)c3ccc4c(c3)OCO4)[nH]c2c1`?
G6PDH CS: 0.6; Diaph act CS: 1; PfG6PD inh: 55.7; Diaph inh CS: 2.8; HKDC1 inhibitor: 18.5

What do the screens show for `COc1ccc(OC)c(CNC(=O)CCC(=O)N2Cc3cccc(OC)c3Oc3ncccc32)c1`?
PfG6PD inh: -5.5; HKDC1 inhibitor: -4.0

Results for O=C1C=C(O)c2[nH]c(=O)ccc2C1=O ?
PfG6PD inh: 69.1*; HKDC1 inhibitor: 22.5; PfG6PD confirm: 29.9

Results for NC(=S)NNc1ccc(Cl)c(Cl)c1 ?
PfG6PD inh: 65.1*; HKDC1 inhibitor: 4.8; PfG6PD confirm: 10.2

What do the screens show for `Cc1ccc([N+](=O)[O-])c2cccnc12`?
G6PDH CS: 4.1; Diaph act CS: 0.9; PfG6PD inh: 31.4; Diaph inh CS: 6.5; HKDC1 inhibitor: -1.6

What do the screens show for `COc1cc(Sc2ccc(C)cc2)c(OC)cc1N`?
G6PDH CS: 34.9; Diaph act CS: 0.8; PfG6PD inh: 60.2*; Diaph inh CS: 16.5; HKDC1 inhibitor: 17.0; PfG6PD confirm: 56.3*; Diaphorase 10uM: 16.9; Diaphorase 30uM: 16.5

How did Cc1ccc(-n2c(=O)[nH]c3c(oc4ccccc43)c2=O)cc1 do in these assays?
G6PDH CS: 6.6; Diaph act CS: 0.8; PfG6PD inh: -4.6; Diaph inh CS: 20.0; HKDC1 inhibitor: 5.9

Results for C=CCNC(=O)c1sc(=S)n(-c2ccc(C(=O)OCC)cc2)c1N ?
G6PDH CS: 21.5; Diaph act CS: 0.9; PfG6PD inh: 68.5*; Diaph inh CS: 10.0; HKDC1 inhibitor: -10.8; PfG6PD confirm: 33.9

How did Cc1ccccc1C(=O)N1CCC2CC1c1cc(Cl)ccc12 (stereo not drawn) do in these assays?
PfG6PD inh: -18.4; HKDC1 inhibitor: -4.8

How did O=[N+]([O-])c1ccccc1/C=C/C=N/n1c(-c2cc(-c3ccccc3)n[nH]2)n[nH]c1=S do in these assays?
PfG6PD inh: 14.9; HKDC1 inhibitor: -4.1

What do the screens show for `Cc1ccc2nc(SCC(=O)c3ccc(Cl)s3)[nH]c2c1`?
G6PDH CS: -0.4; Diaph act CS: 0.9; PfG6PD inh: 61.5*; Diaph inh CS: 9.2; HKDC1 inhibitor: -3.0; PfG6PD confirm: 4.7

What do the screens show for `O=C(NC1CC1)c1cc2cc3ccccc3nc2s1`?
PfG6PD inh: 14.4; HKDC1 inhibitor: 5.4

Results for O=S(=O)(Nc1ccccc1N1CCOCC1)c1ccc(F)c(Cl)c1 ?
PfG6PD inh: 46.0; HKDC1 inhibitor: -0.6

Results for CCn1c(C)nc2cc(C(=O)NNC(=S)Nc3ccc(C)cc3)ccc21 ?
PfG6PD inh: 1.2; HKDC1 inhibitor: -4.5

Results for O=C(CN1CSCC1=O)N1CCN(S(=O)(=O)c2ccc(Cl)cc2)CC1 ?
PfG6PD inh: -16.4; HKDC1 inhibitor: -0.3
